Active and inactive are the calls of the source. The calls are words filed in the database; no cut-off is given here.
What was measured:
[1] = Cytotoxicity against human MAGI-CCR5 cells assessed as cell viability after 2 to 6 days by MTS assay; conditions: MAGI-CCR5 cells
[2] = biological target: C-X-C chemokine receptor type 4 (Homo sapiens, UniProt P61073)
[3] = Plasma concentration in Harlan C57BL/6 mouse at 10 mg/kg, sc after 1 hr by LC/MS/MS analysis; format: ADME, organism-based; parameters: dose 10 mg/kg, route subcutaneous
Procedure, shortened: (§1)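 Harlan mice were given a single subcutaneous dose at 5, 10 or 20 mg/kg. Blood was sampled at multiple time points over about 8 h, and each sample was used for both total circulating WBC count and plasma drug level. Counts and concentrations were plotted against time for each dose.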

Mus musculus [4] = assay: Induction of WBC mobilization in Harlan C57BL/6 mouse at 5 to 20 mg/kg, sc after 6 to 8 hrs by LC/MS/MS analysis relative to control; format: functional, organism-based; procedure, shortened: as §1
[5] = Oral bioavailability in jugular pre-cannulated CRL Sprague-Dawley rat at 10 mg/kg; format: ADME, organism-based; conditions: in vivo
Procedure, shortened: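 Oral dosing by gavage at 10 mg/kg, with an i.v. arm at 2 mg/kg. Plasma AUC was calculated for each route, and F was obtained from the dose-normalised ratio of oral to i.v. AUC.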

Liver microsome = assay: Intrinsic clearance in rat liver microsomes at 1 uM incubated for 3 mins prior to NADPH addition by LC-MS/MS analysis; format: ADME; conditions: 0.05 h
Mus musculus [6] = assay: Induction of WBC mobilization in sc dosed Harlan C57BL/6 mouse after 1 to 8 hrs by LC/MS/MS analysis; format: functional, organism-based; procedure, shortened: as §1
[7] = biological target: C-C chemokine receptor type 2 (Homo sapiens) (UniProt P41597); assay: Inhibition of CCR2B (unknown origin) at 10 uM relative to control
[8] = biological target: T1, C-C chemokine receptor type 6 (Homo sapiens) (UniProt P51684); assay: Inhibition of CCR6 (unknown origin) at 10 uM relative to control
T1 sequence (whole entry): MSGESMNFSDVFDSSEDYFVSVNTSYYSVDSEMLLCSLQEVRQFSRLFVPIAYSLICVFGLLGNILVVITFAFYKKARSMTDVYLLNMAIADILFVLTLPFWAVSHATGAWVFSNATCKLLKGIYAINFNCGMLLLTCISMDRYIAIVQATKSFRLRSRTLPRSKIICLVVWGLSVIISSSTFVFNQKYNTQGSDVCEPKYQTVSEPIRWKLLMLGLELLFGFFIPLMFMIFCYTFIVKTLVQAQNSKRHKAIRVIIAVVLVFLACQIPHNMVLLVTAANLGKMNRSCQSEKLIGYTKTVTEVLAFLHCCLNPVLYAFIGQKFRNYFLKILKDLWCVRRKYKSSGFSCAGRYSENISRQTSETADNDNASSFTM

[9] = biological target: T2, C-C chemokine receptor type 1 (Homo sapiens) (UniProt P32246); assay: Inhibition of CCR1 (unknown origin) at 10 uM relative to control
T2 sequence (whole entry): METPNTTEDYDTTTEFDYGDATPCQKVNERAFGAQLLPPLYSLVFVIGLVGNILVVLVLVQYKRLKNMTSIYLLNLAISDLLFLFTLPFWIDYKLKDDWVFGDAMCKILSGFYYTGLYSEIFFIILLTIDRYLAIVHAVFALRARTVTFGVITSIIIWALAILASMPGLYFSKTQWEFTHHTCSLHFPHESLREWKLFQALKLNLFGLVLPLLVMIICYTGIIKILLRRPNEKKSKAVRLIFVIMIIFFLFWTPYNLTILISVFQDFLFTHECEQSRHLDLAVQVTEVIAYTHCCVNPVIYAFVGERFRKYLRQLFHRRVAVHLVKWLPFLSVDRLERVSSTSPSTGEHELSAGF

[10] = Elimination half life in jugular pre-cannulated CRL Sprague-Dawley rat at 10 mg/kg, po; format: ADME, organism-based; parameters: dose 10 mg/kg, route oral; conditions: in vivo, read-out: beta t1/2 (converted)
[11] = Plasma concentration in Harlan C57BL/6 mouse at 20 mg/kg, sc after 1 hr by LC/MS/MS analysis; format: ADME, organism-based; parameters: dose 20 mg/kg, route subcutaneous; procedure, shortened: as §1
[12] = biological target: T3, C-X-C chemokine receptor type 2 (Homo sapiens) (UniProt P25025); assay: Inhibition of CXCR2 (unknown origin) at 10 uM relative to control
T3 sequence (whole entry): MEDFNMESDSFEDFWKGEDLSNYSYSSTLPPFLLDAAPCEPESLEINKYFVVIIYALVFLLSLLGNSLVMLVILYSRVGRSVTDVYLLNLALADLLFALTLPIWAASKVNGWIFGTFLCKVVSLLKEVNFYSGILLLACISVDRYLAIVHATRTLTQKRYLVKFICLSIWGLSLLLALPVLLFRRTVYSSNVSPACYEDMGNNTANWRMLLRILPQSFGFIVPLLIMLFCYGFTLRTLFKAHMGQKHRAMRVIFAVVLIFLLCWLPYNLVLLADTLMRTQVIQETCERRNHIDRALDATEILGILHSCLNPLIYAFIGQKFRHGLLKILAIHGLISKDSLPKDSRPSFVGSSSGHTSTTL

[13] = biological target: T4, C-X-C chemokine receptor type 3 (Homo sapiens) (UniProt P49682); assay: Inhibition of CXCR3 (unknown origin) at 10 uM relative to control
T4 sequence (whole entry): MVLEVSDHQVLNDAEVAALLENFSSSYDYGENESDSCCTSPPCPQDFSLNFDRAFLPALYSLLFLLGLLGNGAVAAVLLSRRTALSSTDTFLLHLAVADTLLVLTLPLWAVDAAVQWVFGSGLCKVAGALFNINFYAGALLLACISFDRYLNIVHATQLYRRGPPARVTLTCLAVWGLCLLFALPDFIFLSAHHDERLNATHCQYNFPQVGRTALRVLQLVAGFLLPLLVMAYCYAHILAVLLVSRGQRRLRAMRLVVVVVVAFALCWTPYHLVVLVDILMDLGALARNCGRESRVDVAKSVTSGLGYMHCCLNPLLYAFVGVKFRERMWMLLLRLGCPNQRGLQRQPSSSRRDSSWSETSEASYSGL

[14] = Half life in mouse liver microsomes at 1 uM incubated for 3 mins prior to NADPH addition by LC-MS/MS analysis; format: ADME, Microsome
[15] = Half life in human liver microsomes at 1 uM incubated for 3 mins prior to NADPH addition by LC-MS/MS analysis; format: ADME
[16] = biological target: C-C chemokine receptor type 8 (Homo sapiens) (UniProt P51685); assay: Inhibition of CCR8 (unknown origin) at 10 uM relative to control
[17] = Intrinsic clearance in mouse liver microsomes at 1 uM incubated for 3 mins prior to NADPH addition by LC-MS/MS analysis; format: ADME, Microsome; conditions: 0.05 h

C-X-C chemokine receptor type 4, sequence (P61073 whole entry): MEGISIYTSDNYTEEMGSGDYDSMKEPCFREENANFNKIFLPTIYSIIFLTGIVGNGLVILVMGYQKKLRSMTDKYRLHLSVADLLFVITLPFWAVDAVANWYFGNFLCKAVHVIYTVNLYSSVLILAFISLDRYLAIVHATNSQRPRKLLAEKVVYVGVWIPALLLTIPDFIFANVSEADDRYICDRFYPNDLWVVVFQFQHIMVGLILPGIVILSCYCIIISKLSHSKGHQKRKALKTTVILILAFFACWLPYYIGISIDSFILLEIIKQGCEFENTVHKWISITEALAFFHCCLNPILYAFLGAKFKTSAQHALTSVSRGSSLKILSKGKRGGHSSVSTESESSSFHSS
C-C chemokine receptor type 8 (Homo sapiens), sequence (P51685 whole entry): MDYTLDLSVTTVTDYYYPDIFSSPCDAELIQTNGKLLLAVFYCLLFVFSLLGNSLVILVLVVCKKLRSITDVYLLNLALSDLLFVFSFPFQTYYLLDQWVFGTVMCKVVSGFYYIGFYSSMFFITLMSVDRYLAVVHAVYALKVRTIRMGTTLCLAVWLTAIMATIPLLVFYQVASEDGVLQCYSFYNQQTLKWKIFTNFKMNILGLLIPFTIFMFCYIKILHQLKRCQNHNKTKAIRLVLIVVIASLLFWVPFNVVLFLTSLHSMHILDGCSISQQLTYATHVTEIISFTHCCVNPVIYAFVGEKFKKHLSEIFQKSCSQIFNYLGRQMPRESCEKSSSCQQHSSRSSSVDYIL
C-C chemokine receptor type 2 (Homo sapiens), sequence (P41597 whole entry, looked up): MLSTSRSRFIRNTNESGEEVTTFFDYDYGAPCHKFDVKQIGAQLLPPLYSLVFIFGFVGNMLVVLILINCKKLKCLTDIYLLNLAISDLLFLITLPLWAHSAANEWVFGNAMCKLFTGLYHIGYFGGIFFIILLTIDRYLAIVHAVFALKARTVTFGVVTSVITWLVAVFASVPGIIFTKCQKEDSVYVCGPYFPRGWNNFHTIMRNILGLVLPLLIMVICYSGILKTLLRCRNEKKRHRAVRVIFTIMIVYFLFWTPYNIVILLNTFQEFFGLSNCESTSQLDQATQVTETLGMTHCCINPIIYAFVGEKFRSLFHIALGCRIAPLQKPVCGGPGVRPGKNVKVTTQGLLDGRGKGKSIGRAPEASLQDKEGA

Q: What does the source list for `NCCCCN(C[C@H]1Cc2ccccc2CN1)[C@H]1CCCc2cccnc21`?
A: CC50 [1]: > 10 µM; IC90 [2]: 240 nM; concentration at 1 h [3]: 1020 ng/mL; Activity (Mus musculus [4]): inactive; bioavailability [5]: 63%; CLH (Liver microsome): 0.035 mL/min/mg; Activity (Mus musculus [6]): Dose-dependent effect; inhibition [7]: < 10%; inhibition [8]: < 10%; inhibition [9]: < 10%; half-life [10]: 360 min; concentration at 1 h [11]: 1540 ng/mL; inhibition [12]: < 10%; inhibition [13]: < 10%; half-life at 1 µM [14]: 22 min; half-life at 1 µM [15]: > 60 min; inhibition [16]: < 10%; CLH [17]: 0.064 mL/min/mg

Reference: ChEMBL document CHEMBL3091329, “Discovery of tetrahydroisoquinoline-based CXCR4 antagonists” (ACS Med Chem Lett, 2013)
